This is an account of results in PMC4118675 (Chembiochem : a European journal of chemical biology, 2014).

“Also recorded” adds a separate entry of the source.

One data set deals with T1, human c-Myc-DUSP6 (Homo sapiens, UniProt Q16828).
T1 sequence (Q16828 1-381): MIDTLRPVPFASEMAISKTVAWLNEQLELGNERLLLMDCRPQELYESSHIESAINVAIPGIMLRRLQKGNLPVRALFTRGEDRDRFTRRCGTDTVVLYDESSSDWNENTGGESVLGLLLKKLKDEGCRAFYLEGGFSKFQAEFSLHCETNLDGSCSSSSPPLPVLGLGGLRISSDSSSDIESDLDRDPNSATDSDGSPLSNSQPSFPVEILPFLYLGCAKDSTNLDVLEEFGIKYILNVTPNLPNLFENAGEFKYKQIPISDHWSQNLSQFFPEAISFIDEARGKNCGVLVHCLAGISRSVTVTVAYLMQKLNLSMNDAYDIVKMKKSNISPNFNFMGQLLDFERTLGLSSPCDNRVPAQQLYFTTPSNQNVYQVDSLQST
As to the kind of experiment: Chemical complementation assay for DUSP6. The format is cell-based. Summed up: (§1)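 Human c-Myc-tagged DUSP1 (in pcDNA3.1) or DUSP6 (in pSG5) transfected into HeLa cells, which were grown in DMEM with 10% FBS at 37 °C and 5% CO2. At 48 h, quadruplicate wells got a 15 min treatment with ten two-fold dilutions, then TPA (500 ng/ml) for 15 min. Cells were immunostained for pERK and c-Myc. IC50 came from a four-parameter logistic fit of KS values versus concentration.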

In a further data set the target is T2, human c-Myc-DUSP1 (Homo sapiens, UniProt P28562).
T2 sequence (P28562 1-367): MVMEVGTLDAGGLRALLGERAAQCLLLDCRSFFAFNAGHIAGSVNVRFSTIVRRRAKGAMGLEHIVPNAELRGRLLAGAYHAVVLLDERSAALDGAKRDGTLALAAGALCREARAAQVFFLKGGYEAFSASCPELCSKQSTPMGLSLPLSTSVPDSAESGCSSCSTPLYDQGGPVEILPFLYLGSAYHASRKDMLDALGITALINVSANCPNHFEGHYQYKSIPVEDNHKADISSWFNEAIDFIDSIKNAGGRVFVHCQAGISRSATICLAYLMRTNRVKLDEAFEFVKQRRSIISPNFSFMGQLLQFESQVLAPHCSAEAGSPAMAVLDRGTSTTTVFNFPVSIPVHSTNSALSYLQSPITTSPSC
As to the kind of experiment: Chemical complementation assay for DUSP1. The format is cell-based. Summed up: as §1

The next data set deals with FGF signaling. The data set is described as follows: FGF reporter activation in Tg. It is filed as in vivo, zebrafish. As to conditions: for in vivo FGF hyperactivation activity (in words): Tg(dusp6:EGFP)pt6 embryos, SAR statement relative to 1. Summed up:
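Compound was added from 100X DMSO stocks (1% DMSO final). Time course was imaged hourly for 6 h; dose-response was read at 5 h. Embryos were anaesthetised with MS222 (40 μg/ml) and imaged at 4X (488/525 nm).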

The subject of data set [1] is Recombinant His-tagged Dusp6. As to the kind of experiment: In vitro OMFP phosphatase assay, ERK2 induced activation of DUSP6. As to conditions: 100 μM compound, with recombinant ERK2, OMFP substrate. It is filed as biochemical. Summed up: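 Recombinant His-tagged Dusp6 (250 ng), expressed in bacteria, was preincubated with 100 μM test compound. Recombinant ERK2 (210 ng) was added, then OMFP substrate (100 μM). Fluorescence (485/525 nm) was read every 10 min for 1 h at room temperature. Percent inhibition was taken at 10 min, within the linear range, from three independent experiments (mean ± SD). Vanadate was the positive control; one-way ANOVA with Tukey post hoc test.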

The test system of another data set is zebrafish embryos. As to the kind of experiment: Hatching study in zebrafish embryos. The format is in vivo. As to conditions: 6 hour exposure followed by washout; for embryos hatched (in words): exposure at their EC50 (1: 10 μM, 7: 5 μM).
For a further data set, the system named is EA.hy926 cells. The data set is described as follows: Cytotoxicity in cultured EA.hy926 cells. It is filed as cell-based. As to conditions: six hours, concentrations up to 50 μM. Summed up: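 EA.hy926 endothelial hybridoma cells were kept in DMEM with 10% FBS and 2 mM glutamine, plated at 10,000/well and allowed to attach overnight. They were exposed for 6 h to five-point 1/3 dilution gradients, with phenylarsine oxide as positive control. Live cells were stained with propidium iodide (1 μg/ml) and Hoechst 33342 (10 μg/ml), then imaged. Scored per field: nuclei count, nuclear condensation, % PI-positive cells.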

For the next data set, the system named is DUSP. As to conditions: bacterially produced recombinant protein, no ERK; cited from earlier work.
Where [2] appears, read: HeLa chemical complementation assay.

Consider `COc1ccc(/C=C2/C(=O)c3ccccc3C2N2CCOCC2)cc1` (stereo not shown) [Compound 24], for which the “DUSP6 inhibition in mammalian cells (in words)” value at human c-Myc-DUSP6 (setting [2]) is “lacked antiphosphatase activity”. For the same compound, the “DUSP1 inhibition in mammalian cells (in words)” value on human c-Myc-DUSP1 (setting [2]) was “lacked antiphosphatase activity”. Moreover, the “in vivo FGF hyperactivation activity (in words)” value with FGF signaling was “inactive; also recorded: abolished the activity”.

Take `O=C1/C(=C/c2ccccc2)C(N2CCOCC2)c2ccccc21` (stereo not shown) [Compound 7]: in data set [1], the “suppression of ERK-stimulated activation of DUSP6 (in words)” value (shortened to “suppression”) is “significantly suppressed activation of DUSP6”. In addition, in the data set on zebrafish embryos, the “embryos hatched (in words)” value was “no embryos hatched”. In the data set with FGF signaling, the “in vivo FGF hyperactivation activity (in words)” value is listed as “maximal activity”.

In the case of `O=C1C(=Cc2ccccc2)C(Nc2ccccc2)c2ccccc21` (stereo not shown) [Compound 4], in the data set with FGF signaling, the “in vivo FGF hyperactivation activity (in words)” value is on record as “abolished activity”.

For `O=C1C(=Cc2ccc(Cl)cc2)C(NC2CCCCC2)c2ccccc21` (stereo not shown) [Compound 15], the “in vivo FGF hyperactivation activity (in words)” value in the data set on FGF signaling is reported as “did not substantially change activity compared to 1”.

As to `O=C1/C(=C/c2ccccc2)C(NC2CCCCC2)c2cc(Br)ccc21` (stereo not shown) [Compound 19], the “cellular toxicity (in words)” value in the data set on EA.hy926 cells was “devoid of cellular toxicity”. Moreover, the “suppression” value in data set [1] is “significantly suppressed activation of DUSP6”. Moreover, in the data set on zebrafish embryos (20 μM (two times the EC50 for FGF activation)), the “embryos hatched by 56 hpf” value came out at 100%. Also, the “in vivo FGF hyperactivation activity (in words)” value in the data set with FGF signaling is reported as “tolerated”.

On to `OC1C(=Cc2ccccc2)C(NC2CCCCC2)c2ccccc21` (stereo not shown) [Compound 31, 2-benzylidene-3-cyclohexylaminoindan-1-ol], for which the “suppression” value in data set [1] was “insignificant”. In addition, the “in vivo FGF hyperactivation activity (in words)” value with FGF signaling is reported as “abolished activity”.

`O=C1C(=Cc2ccc(Cl)c(Cl)c2)C(NC2CCCCC2)c2ccccc21` (stereo not shown) [Compound 16]: the “in vivo FGF hyperactivation activity (in words)” value with FGF signaling was “did not substantially change activity compared to 1”.

`O=C1/C(=C/c2ccccc2)C(NC2CCCCC2)c2ccccc21` (stereo not shown) [Compound 1, (E)-2-benzylidene-3-(cyclohexylamino)-2,3-dihydro-1H-inden-1-one]: the “antiphosphatase activity in traditional biochemical assay (in words)” value with DUSP was “lacked antiphosphatase activity”. In data set [1], the “suppression” value is reported as “significantly suppressed activation of DUSP6”. Moreover, the IC50 was 13.3 ± 1.8 µM against human c-Myc-DUSP6 and 8 ± 0.6 µM on human c-Myc-DUSP1. The “embryos hatched (in words)” value in the data set on zebrafish embryos was “no embryos hatched”. Moreover, the “time at which GFP expression reached a maximum” value in the data set on FGF signaling (20 μM, 24 hpf embryos, stable for an additional hour) stood at 5 h. Besides, in the data set with FGF signaling (5 hour time point, declined at higher concentrations), the “concentration of maximal FGF reporter activation” value came to 20 µM.
